Source: the EternaBench riboswitch data

System: MS2 coat protein
Experiment: apparent Kd, MS2 coat protein; higher = weaker binding; RNA-MaP array; FMN 200 µM where present
Summary of the method: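 Two titrations, one without ligand and one with constant ligand, were run with SNAP-549-labelled MS2 coat protein from 0.7 or 1.5 nM, doubling to 3 µM. The targets were designs transcribed by stalled E. coli RNA polymerase on Illumina sequencing-chip clusters, in 100 mM Tris-HCl pH 7.5, 80 mM KCl, 4 mM MgCl2, BSA, DTT, yeast tRNA and Tween-20. The apparent Kd is the median of filtered per-cluster binding-curve fits, with green signal normalised to red-channel RNA signal and control-cluster median Fmax.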

[1] = designed as: OFF switch for flavin mononucleotide, no ligand
[2] = ligand present: flavin mononucleotide, designed as: OFF switch for flavin mononucleotide
[3] = designed as: ON switch for flavin mononucleotide, no ligand
[4] = ligand present: flavin mononucleotide, designed as: ON switch for flavin mononucleotide

Sequence	apparent Kd [1]	apparent Kd [2]	apparent Kd [3]	apparent Kd [4]
UACAUGAGGAUCACCCAUGUUAACAUGGUGUUGUUAUAUCUGAGAAGGGUAAUAUUACAUUAAGUACAGGAUAUCAUUGAUGUU	208 nM	46.3 nM		
AUUAAGAAUGAAGGAUAUCUAAGCGUAAACAAAAGAGAAGGUCAAUAGUACAUGAGGAUCACCCAUGUUAGAAUAGAUGGGAUA	117 nM	103 nM		
AAGGAUCGAGGAUAUACAUAGAUACAGAUUCAUGUAGAACUACAUGAGGAUCACCCAUGUAGAAGGCGAUCAUA	27.1 nM	127 nM		
UGAUAACAUGUAGGAUAUGCAGCAUUGACCACUGCAGAAGGACAUGAGGAUCACCCAUGUACCCAUACUAUGGGAUCACGCAAU	45.9 nM	195 nM		
AGUAUGUUUGAGAAGGUGAAGUGGAAACAUGAGGAUCACCCAUGUAUUAGGAAGCCUGGUUUUGUCAAGGAUAUCGGGUAUACA			19.8 nM	16.1 nM
AGCUAGUGAGGAUAUACGAACAUGUCAAAAGACGUGAAGGGACAUGAGGAUCACCCAUGUAGAAGGCACUAGCA	41.1 nM	139 nM		
UGAUCUAUGUAGAAGGCCCAUAUCUAUAUUUAGGGAGGAUAUACAUGAGGAUCACCCAUGUAUAGAGCUAGUGGACUGGUCAGC	48 nM	69.4 nM		
GAAAACGCAGAGGAUAUUUCAGAUCCUAGCUGCAAAGAAGGCUGCACAUGAGGAUCACCCAUGUGGUCCUGAAG	65.1 nM	155 nM		
GACAUUAUAGGAUAUACAUGAGGAUCACCCAUGUCCGGCGGCCACCGCCAUUCACUGUGUAGAAGGGUAGUUUG	87.9 nM	68.8 nM		
CCUUUGAAGAUCCUGGUUUUCGACAUGAGGAUCACCCAUGUGCAGGAUAUCGUGCCGGUGCUGUGCGAGAAGGGCAGUCUCAGC	15.1 nM	17.9 nM		
GCCGUGUUAGGAUAUUAAAGACCUGCGCCGAGCGCAGGAAGUAAGAAGGAACAUGAGGAUCACCCAUGUGUCCG	18.1 nM	16.1 nM		
UGUAAUGCUAUUGCAGAGGUUUAGAAGGAUAUACAUCGACAUGACCGUACAUGAGGAUCACCCAUGUAGAAGGUCUAACUUCUU	4.95 nM	4.91 nM		
CGUGAACAUGAGGAUCACCCAUGUGAAAAACAUAGAGGAUAUGUCACGUGAGUGUAAAAGACAGAAGGCUAUCGUG			85.4 nM	43 nM
UGUCGGAGCAGAGGAUAUACAUGAGGAUCACCCAUGUAAAUGAAAGAUAAGCUGGAAACAGCAAUGUAGAAGGCUGCUCCGACA	18.4 nM	88 nM		
UAUCCGCUAGGAUAUACUAUAUUGUCCUCGUGAGUGAUGCUACAUGAGGAUCACCCAUGUAGAAGGAGCGCGUG	27.3 nM	30.6 nM		
CCCAUGUGUGUGAGGAUAUGGUCAGUCAUACUCGGCCAGAAGGCACAUGAGGAUCACCCAUGUGGCCUCUCAUC	17 nM	17.8 nM		
AUAAUGUGAGGAUAUCAGUAAGAAUGCUUCGGCAUUCUUACUGAGAAGGCACAUGAGGAUCACCCAUGUGAUUA	201 nM	964 nM		
CGUAGGAUGCAGAAGGCAUGAACAUGAGGAUCACCCAUGUCAAAAGACAUGAGGAUAUGCAUCCUACGAAAAGUGCGAAAGCAC			17.5 nM	5.6 nM
UGACGGAGCAGAGGAUAUACAUGAGGAUCACCCAUGUAAGAUCUCCAGGAAACUGGAGAUCAAAUGUAGAAGGCUGCUCCGUCA	18.1 nM	56 nM		
UUUUAGCGAGGAUAUACAUUUUUUUUAUUAUCCUCAUUAUUACAUGAGGAUCACCCAUGUAGAAGGCGCAUUUU	41 nM	139 nM		
AACCAACAUGAGGAUCACCCAUGUUCUCAGACGUUUAGGUCACAGGAUAUUCGUGCUUGUGGGACGGAGAAGGGUGCCUCGCUG			92.7 nM	125 nM
AUCAGCUCGUCAGGAUAUACAUCACUGCUUCGGCAGUGUGGUAAGGUCACAUGAGGAUCACCCAUGUAGAAGGGACGAGCUGAU	8.48 nM	106 nM		
GGUUAGAAAGGAUAUACAUGUCGUGAGACAUCUUGCACCUAACAUGAGGAUCACCCAUGUAGAAGGUUCAAGCC	17.4 nM	30.5 nM		
AAAUUUUGUCAAGGAUAUGUAUAAAAGAUAAGAAAACAUGAGGAUCACCCAUGUAUAUGGUGGGAACAGAAGGUGAAUAAGUAA	185 nM	158 nM		
UUUUAACAUGAGGAUCACCCAUGUGAGGAUAUCGAAAUUUAUAUUAAUAUUAUUAUUACGAGAAGGCACAUUUU	71.9 nM	91.1 nM		
GAUCAACAUGAGGAUCACCCAUGUGAGGAUAUGAUACUAUGUACUUCGGUACAUAGUAUCAGAAGGCAUAUAAA	44.7 nM	35.2 nM		
GGAUCCAACACAGGAUAUGCUGGACUUUGUCCAGCAGAAGGGUGAAGAACAUGAGGAUCACCCAUGUGGAUCCAUAUAUUUUAU			262 nM	16.5 nM
GCGGGAGGAGGAUAUACAAUCGUGUGACCCGGACCCUAUGGACAUGAGGAUCACCCAUGUAGAAGGUUUCCCUU	112 nM	568 nM		

Sequence	apparent Kd [1]	apparent Kd [2]	apparent Kd [3]	apparent Kd [4]
ACACUCUAUGCAGGAUAUCGAGCCUGGGCCUUGUUUUUUGUAAACAUGAGGAUCACCCAUGUCUUCGAGAAGGGCAUAACACCG	372 nM	136 nM		
UAGCGCUGUCGAGAGGAUAUGCGGUGAUGGACAUGAGGAUCACCCAUGUUAGCGAUAGCAUUACGGUAGAAGGCUCUACAGCUGC			27.6 nM	13.6 nM
GGUGCUAUGUAGAAGGCAGAUCUGAUUCAGAUCUGAGGAUAUACAUGAGGAUCACCCAUGUUAAGCACCAGCACGAGAGUGCAA	6.49 nM	11.2 nM		
UCGAACUUUCGUGUAAUUCGCACAUGAGGAUCACCCAUGUACGAGGAUAUGUACCUAAACGGCUAACAGAAGGCGUACUGGGCA	170 nM	106 nM		
GGGUACAUCGGAGGAUAUCCUGUAAAUACAUGAGGAUCACCCAUGUCGAUGGAGACAUCGGAGAUUGAGAAGGCCGAUGUACCG			35 nM	6.74 nM
AUCCUGCGAGGAUAUACUUACUUUUUUUCAUUUGGUUGCGAACAUGAGGAUCACCCAUGUAGAAGGUGCAUAAC	22.9 nM	24.7 nM		
GGCGGGAAUGAGAAGGGUCACAUGAGGAUCACCCAUGUGCUCUUCGCCGUGACAGGAUAUCAUCGCCGCCAGGUUAGAUUUUUG	7.83 nM	30.9 nM		
AUUUAGUGCGAGAAGGCGUGGUCACAUGAGGAUCACCCAUGUCAGUACACGAGGAUAUCGAUUCACUGUAUAAACACAAGUGAC			53.8 nM	6.22 nM
AAAGGUGAUUCAGGAUAUGUGUAGGAGGGCGGCGCAGAAGGGAAUCUAGCCCGACGUCAUACAUGAGGAUCACCCAUGUAUGCC			28.7 nM	18.5 nM
CGGCUCUCAGGAUAUACCUCGGGUGGCCAACUGUUUCGUUUACAUGAGGAUCACCCAUGUAGAAGGGAGGGCAA	49.7 nM	27 nM		
UGUUGUAUUACAGGAUAUCUAGUAUUUUGAUUUAGAGAAGGGUAUUCACAUGAGGAUCACCCAUGUAUAUACGAGGAAGUUGUG			52.4 nM	57.4 nM
UGUCGGAGCAGAGGAUAUUACAUGAGGAUCACCCAUGUAUGAUCCAAUAGCUGGAAACAGCAAUGUAAGAAGGCUGCUCCGACA	291 nM	8.48 nM		
CGUGCAAGUGUAGGAUAUGGUUAUCUAUGUCUAGUUACUAGACAUAGAUAACCAGAAGGACAUGAGGAUCACCCAUGUAGCACG	7.5 nM	17.6 nM		
GCACUUUUAUUUGAACCGAUUCGAACAUGAGGAUCACCCAUGUAGGAUAUGCUAAAAGUUGUGAUGCAGAAGGACAUUAAGUGC	5.94 nM	6.99 nM		
UUCGGCGCACAGAAGGAUCGGUACAUGAGGAUCACCCAUGUAAGCAAAGAUAGGAUAUGUGGAGCUUACAGGGAAAAUGAACAA			93.2 nM	19 nM
UUCGAGCCAAGGCUCGCGAGUACACAGGAUAUGAAAAGUCACAUGAGGAUCACCCAUGUCCAAAAUCAGAAGGGUGAGACUAAG			520 nM	101 nM
UAUCCGUCAGUAGGAUAUAUGCCGAGUCAUUGCAUAGAAGGACUGACAUGAGGAUCACCCAUGUCAGAUUGCGCUGGUCUUCCG	6.24 nM	6.68 nM		
CCAAACGGAGGAUAUACAAAUUAAGGAAAAAAACGCGAAAAACAUGAGGAUCACCCAUGUAGAAGGCCGAAAAA	19.3 nM	17.9 nM		
GCCAGUUAUGUAGGAUAUGCGAGGCGAGCCUGAGCAGAAGGACAUGAGGAUCACCCAUGUAUUGCGGUUUAAGUUCAGAUCGCU	17.6 nM	23.4 nM		
UUGGUACAUGAGGAUCACCCAUGUGGGUCGGUCGCAGGAUAUGCCCGUGGGCGCUUGCGGGCAGAAGGGUGCCGUA			392 nM	102 nM
GCCAUCGCAUGAGGAUAUGGCACCGUUUCGGUGCCAGAAGGCAUGUCAUAAGACAUGAGGAUCACCCAUGUGGUUAAGAUGGCA			865 nM	50.9 nM
AGGAGACAUGAGGAUCACCCAUGUGAGAAGAGGCGAGGAUAUCGAAAAAAAAAAAAAAAACGAGAAGGCGCGAGAA			71 nM	39.3 nM
GGCUAGUCAGGAUAUACGAACAUGUCAAAAGACGUGAAGGGACAUGAGGAUCACCCAUGUAGAAGGGACUAGCA	28 nM	158 nM		
UGUGUUAUUGGAGGAUAUCGAUAUCAAACAUGAGGAUCACCCAUGUUGAGGAUCACACAUGUAAAUGAGAAGGCCGACGUAGUG			12.5 nM	16.2 nM
GCCAACUUAUGAGGAUAUGGCACCUUAUUGGUGCCAGAAGGCAUGUCAAUUGACAUGAGGAUCACCCAUGUAUUAUAGUUGGCA			700 nM	108 nM
UUAGCGUAGGUAAGGAUAUGCUGGUCUAAUGAUCAGCAGAAGGUACAUGAGGAUCACCCAUGUGGAUUCGUUAU	18.5 nM	37 nM		
UAGAAGUCAGGAUAUCCAUGGCGGCACUUGCGUGGUGGCGUGGAGAAGGGACAUGAGGAUCACCCAUGUAAAGG	148 nM	174 nM		
